Compounds with a hit are over-represented: about 2.3% of the library has one in this group of screens.
ROMK mod – ROMK potassium channel modulators, primary screen, cell-based, thallium flux, MLSMR library. 2% of 130,000 active. B-score at 10 µM. ATP-sensitive inward rectifier potassium channel 1 (Homo sapiens), P48048. Tet-inducible ROMK, thallium flux fluorescence; actives lie on both sides;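 active = signal ratio slope over the read window, or its plate-corrected B-score, at least 3 SD from the plate mean, either direction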;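 note: B-score of the F/F0 ratio slope over 7 to 12 s after thallium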
Autophagy HCS – autophagy modulators in MEF cells, primary screen, imaging, high-content, MEF GFP-LC3; MEF GFP-LC3 puncta imaging; test concentration mostly 10 µM; calls only at 10 µM (by protocol); 0.98% of 190,000 active;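 active = percentage of spot-positive cells more than 3 SD above its plate mean, without a fluorescence outlier flag or 80% toxicity; inconclusive = no clear call, values can overlap the other calls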
sdo1 growth – growth rescue of sdo1-depleted yeast, primary screen, S. cerevisiae, bone marrow failure model | S. cerevisiae sdo1-depleted JHY4D growth rescue, OD600 30 h; stronger effect = higher value; pdr5 snq2 efflux-pump mutant strain | z-score at 10 µM | 0.21% of 140,000 active | AID 817, 2007;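 active = z-score above 3 at both the 24 hr and the 30 hr optical density reads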
ABCG2 inh – ABCG2 efflux pump inhibitors, primary screen, multiplex with ABCB1, IgMXP3 cells, flow cytometry. Broad substrate specificity ATP-binding cassette transporter ABCG2 (Homo sapiens), Q9UNQ0. JC-1 efflux. inhibition, % at 6.6 µM. 0.1% of 190,000 active. AID 1325, 2008;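 active = inhibition above 80%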
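System: two drug-resistant human cell lines, ABCG2 and ABCB1; controls: nicardipine high and DMSO low controls; times: 10 min exposure at 25 °C with rotation, no wash; detection: flow cytometry of retained JC-1 fluorescence; read-out basis: percent efflux inhibition, scaled nicardipine 100% to DMSO 0%; doses: one concentration, 6.6 µM final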
ABCB1 inh – ABCB1 efflux pump inhibitors, primary screen, cell-based, multiplex, flow cytometry, ABCG2 counter-screen | ATP-dependent translocase ABCB1 (Homo sapiens), P08183 | CCRF-Adr cells, JC-1 efflux | inhibition, % at 6.6 µM | 0.067% of 190,000 active; in the data active = inhibition above about 40%;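 note: higher value means more JC-1 retained so stronger ABCB1 efflux block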
Target sequence (P08183 whole entry, looked up): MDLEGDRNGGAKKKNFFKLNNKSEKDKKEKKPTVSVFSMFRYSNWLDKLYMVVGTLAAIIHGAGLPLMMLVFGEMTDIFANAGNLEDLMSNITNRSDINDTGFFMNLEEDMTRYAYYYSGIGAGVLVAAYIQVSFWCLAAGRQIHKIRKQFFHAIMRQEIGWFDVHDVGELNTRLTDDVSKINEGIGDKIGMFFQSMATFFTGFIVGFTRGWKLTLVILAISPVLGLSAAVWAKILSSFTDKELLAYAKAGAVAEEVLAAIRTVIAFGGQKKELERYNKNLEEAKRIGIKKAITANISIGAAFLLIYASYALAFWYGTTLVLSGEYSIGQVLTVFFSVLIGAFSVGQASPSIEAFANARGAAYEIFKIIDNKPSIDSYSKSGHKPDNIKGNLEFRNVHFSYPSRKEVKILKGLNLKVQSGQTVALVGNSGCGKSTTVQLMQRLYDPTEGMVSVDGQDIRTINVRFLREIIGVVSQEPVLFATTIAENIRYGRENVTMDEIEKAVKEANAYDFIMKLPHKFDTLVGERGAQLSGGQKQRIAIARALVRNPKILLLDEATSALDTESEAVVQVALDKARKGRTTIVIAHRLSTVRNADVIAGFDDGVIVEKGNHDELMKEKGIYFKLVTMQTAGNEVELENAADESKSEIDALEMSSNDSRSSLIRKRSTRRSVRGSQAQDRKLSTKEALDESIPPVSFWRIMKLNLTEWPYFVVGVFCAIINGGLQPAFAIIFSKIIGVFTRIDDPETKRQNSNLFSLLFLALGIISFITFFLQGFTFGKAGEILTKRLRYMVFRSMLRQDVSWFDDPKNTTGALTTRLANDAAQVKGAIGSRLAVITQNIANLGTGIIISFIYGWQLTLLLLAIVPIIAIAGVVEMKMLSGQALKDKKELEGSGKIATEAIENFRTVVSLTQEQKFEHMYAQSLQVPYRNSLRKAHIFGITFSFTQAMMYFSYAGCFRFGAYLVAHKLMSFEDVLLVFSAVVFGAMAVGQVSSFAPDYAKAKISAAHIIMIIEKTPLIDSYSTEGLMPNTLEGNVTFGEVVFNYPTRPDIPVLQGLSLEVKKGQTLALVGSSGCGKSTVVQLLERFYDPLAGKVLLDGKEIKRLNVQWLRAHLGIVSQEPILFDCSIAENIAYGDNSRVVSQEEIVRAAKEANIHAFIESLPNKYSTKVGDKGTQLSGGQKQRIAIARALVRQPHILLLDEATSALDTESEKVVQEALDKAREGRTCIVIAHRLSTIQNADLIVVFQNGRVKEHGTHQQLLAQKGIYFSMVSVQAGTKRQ
Ins promoter up – insulin promoter activators in MIN6 cells, imaging, high-content screening, mouse beta cells. z-score at 5 µM. MIN6 insulin promoter-GFP reporter; stronger effect = higher value. 0.3% of 190,000 active;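 active = z-score above 3 at 5 µM with at least 500 cells counted in the well; inconclusive = wells under 500 cells, flagged as cytotoxic or low count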
ROMK retest – ROMK channel modulator hit retest, confirmation, cell-based, thallium flux, duplicate, resupplied hits; 54% of 3,000 active; fluorescence ratio; stronger effect = lower value; shares compounds with ROMK mod; normalized thallium flux (F/F0 slope) at 10 µM;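 active = Flux at 10 µM at least 3 SD below or above vehicle control mean in one or both replicates; inconclusive = no clear call, values can overlap the other calls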
Large screens that a line does not name were inactive (follow-up assays come after a bar, where shown).

Nc1c(C(=O)NCCN2CCOCC2)c2nc3ccccc3nc2n1CCc1ccccc1	none (no result: ROMK mod)
CCOc1ccc(-c2nc(C#N)c(NCc3ccco3)o2)cc1	ROMK mod 0.67 (no result: sdo1 growth) | ROMK retest inactive
COc1ccccc1CN(C)CC(=O)Nc1ccc(Cl)cc1F	none (no result: sdo1 growth)
Cc1cccc(Nc2nc3c(S(=O)(=O)c4ccccc4)nnn3c3ccccc23)c1	none | ROMK retest inactive
Cc1cccc(C)c1NC(=O)C(C)N1CCCCC1 (stereo not drawn)	none (no result: ROMK mod, Autophagy HCS, sdo1 growth, ABCG2 inh, ABCB1 inh)
O=C(CCC1CCCN(C(=O)CCCc2ccccc2)C1)N1CCN(c2ccccn2)CC1 (stereo not drawn)	none (no result: ROMK mod, Autophagy HCS, sdo1 growth, ABCG2 inh, ABCB1 inh)
CCOc1cccc(NC(=O)/C(C#N)=C\c2cccnc2)c1	ROMK mod -3.3 (no result: sdo1 growth) | ROMK retest 0.047
CCc1cccc(CC)c1NC(=O)COC(=O)CC1c2ccccc2CCN1S(=O)(=O)c1ccc(F)cc1 (stereo not drawn)	ROMK mod -3.8 | ROMK retest 0.06
CCc1ccc2nc(SCC(=O)Nc3nnc(C)s3)c(C)cc2c1	none (no result: sdo1 growth) | ROMK retest inactive
Oc1c(Br)cc(Br)cc1C=NCc1ccc(F)cc1	ROMK mod 3.3 (no result: sdo1 growth) | ROMK retest 0.12
Cc1ccc(C(=O)Nc2ccc3cn[nH]c3c2)cc1S(=O)(=O)N1CCCCC1	none
O=C(NNS(=O)(=O)c1ccccc1[N+](=O)[O-])c1ccccc1[N+](=O)[O-]	none
CCN(CC)S(=O)(=O)c1ccc(Cl)c(NC(=O)COC(=O)c2cccn2C)c1	ROMK mod 2.7 (no result: sdo1 growth) | ROMK retest inactive
Cc1ccc(CNC(=O)c2ccc(OCC3CCCO3)cc2)cc1 (stereo not drawn)	none
C=CCNC(=O)/C(C#N)=C\c1cc(Cl)c(OCC)c(OC)c1	ROMK mod -2.9 | ROMK retest 0.044
CCn1c(O)c(N=NC(=O)c2ccc(CSc3nncn3C)cc2)c2ccccc21	ROMK mod -3.4 | ROMK retest inactive
COc1ccccc1/C=N/NC(=O)CC(=O)Nc1ccc(Cl)c(Cl)c1	ROMK mod -3.8 | ROMK retest inactive
O=C(CSc1nnnn1Cc1ccccc1)Nc1ccccc1	none (no result: ROMK mod, Autophagy HCS, sdo1 growth, ABCG2 inh, ABCB1 inh)
Clc1ccc(COc2cccc(CNCc3ccncc3)c2)cc1	ROMK mod -3.8 (no result: sdo1 growth) | ROMK retest inactive
O=C1c2cccc3c(N4CCCCC4)ccc(c23)C(=O)N1c1cccc(O)c1	ROMK mod -3.6 (no result: sdo1 growth, Ins promoter up) | ROMK retest inconclusive
CCCOC(=O)c1cc(-c2ccc(C=O)o2)ccc1Cl	none (no result: ROMK mod, Ins promoter up) | ROMK retest 0.1
Nc1ccc(-c2cnc[nH]2)cc1[N+](=O)[O-]	none (no result: ROMK mod, Autophagy HCS, sdo1 growth, ABCG2 inh, ABCB1 inh)
Cc1ccc(C2(c3noc(CN4CCC(c5ccncc5)CC4)n3)CCCC2)cc1	none (no result: sdo1 growth, Ins promoter up)
O=C(NCc1ccc(F)cc1)Nc1cccc(Cl)c1	none (no result: sdo1 growth)
CCOC(=O)c1sc(NC(=O)CSc2n[nH]c(-c3ccccc3)n2)c(C#N)c1C	Autophagy HCS active (no result: ROMK mod) | ROMK retest 0.059
Cc1occc1C(=O)Nc1ccc2c(c1)OCCO2	none (no result: ROMK mod) | ROMK retest inactive
COCc1n[nH]c(=S)n1-c1ccccc1	none
S=c1[nH]nc(-c2cnccn2)n1-c1ccccc1	none
CCCSc1cc(NCCOC(=O)CCC)c([N+](=O)[O-])c2nonc12	none (no result: ROMK mod)
COc1ccc2c(c1)C(C)=CC(C)(C)N2S(=O)(=O)c1ccc(Br)cc1	none (no result: sdo1 growth)
N#C/C(=C\c1ccncc1)c1nc2ccccc2[nH]1	ROMK mod -5.2 (no result: sdo1 growth) | ROMK retest 0.051
O=C(COc1ccc([N+](=O)[O-])cc1)Nc1ccc(C(=O)Nc2ccccc2C(=O)O)cc1	none (no result: sdo1 growth)
CCc1cccc(C)c1NC(=S)N(CCN(C)C)C(C)c1cccnc1 (stereo not drawn)	none (no result: sdo1 growth, Ins promoter up)
Cc1cc(NS(=O)(=O)c2ccc(NC(=O)c3ccco3)cc2)nc(C)n1	none
Brc1ccc(N=C/C=C/C=C/Nc2ccc(Br)cc2)cc1	none (no result: ROMK mod) | ROMK retest inconclusive
O=C(Nc1nc2cc3c(cc2s1)OCO3)C1=COCCO1	ROMK mod 2.5 | ROMK retest inactive
COc1ccc(C(=O)/C=C/C(=O)N(CC(=O)NC2CCCCC2)Cc2cccs2)c(O)c1	Ins promoter up inconclusive (no result: sdo1 growth)
O=C(CC1SC(=O)NC1=O)Oc1ccc(/C=N/NC(=O)c2ccccc2O)cc1 (stereo not drawn)	none (no result: Autophagy HCS, sdo1 growth, ABCG2 inh, ABCB1 inh)
CC(=O)c1c(C)[nH]c(C(=O)Nc2nc(C)cs2)c1C	ROMK mod 2.8 (no result: sdo1 growth) | ROMK retest inactive
CCCCSCCCNC(=O)Nc1ccc(CC)cc1	none (no result: sdo1 growth, Ins promoter up)
CCOC(=O)C1=C(N)OC(CCl)=C(C#N)C1c1ccsc1 (stereo not drawn)	ROMK mod -3.5 | ROMK retest 0.06
COc1ccc(Cl)cc1N(CC(=O)Nc1ccc2c(c1)OCO2)S(C)(=O)=O	none
Nc1c(C(=O)NCCN2CCOCC2)c2nc3ccccc3nc2n1-c1ccccc1	none (no result: ROMK mod, Ins promoter up)
CC(C)(C)n1ncc2c(=O)n(CC(=O)NCc3ccc(F)cc3)cnc21	ROMK mod 3.9 | ROMK retest inactive
COC(=O)CNC(=O)c1sc2ncn(CC(=O)Nc3ccc(C)c(Cl)c3)c(=O)c2c1C	none (no result: sdo1 growth)
COc1ccc(CN2CCN(Cc3cccn3-c3ncccn3)CC2CCO)c(C)c1C (stereo not drawn)	none (no result: sdo1 growth)
CCC1CCCCN1C(=O)CSc1nc2ccsc2c(=O)n1Cc1ccccc1 (stereo not drawn)	ROMK mod -3.1 | ROMK retest 0.059
CC1CCN(CCCNC(=O)c2cc3c(Cl)nc4ccccc4c3s2)CC1	none (no result: sdo1 growth)
O=C(Nc1cccc(N=Cc2cc(Cl)cc(Br)c2O)c1)c1ccco1	ROMK mod 4.1 | ROMK retest 0.11
COc1ccc(NC(=O)Nc2ccc(F)cc2)c(C)c1	ROMK mod -2.1 (no result: sdo1 growth) | ROMK retest inactive
CCCCN(C(=O)c1cccc2c(=O)c(C)c(-c3ccccc3)oc12)c1ccccc1	ROMK mod -3.7 (no result: Ins promoter up) | ROMK retest 0.063
CCn1c(O)c(N=NC(=O)Cn2ccc(C(F)(F)F)n2)c2ccccc21	none (no result: ROMK mod)
CC(NC(=O)Nc1ccc(Cl)c(Cl)c1)C(c1ccccc1)N1CCOCC1 (stereo not drawn)	none

Compound activity as filed in PubChem BioAssay.
